Results on 18 compounds are retold here after ChEMBL document CHEMBL1123456, “A novel class of conformationally restricted heterocyclic muscarinic agonists” (J Med Chem, 1986).

The target in data set [1] is Muscarinic acetylcholine receptor. The data set is described as follows: Inhibition of binding of radioactive N-propylbenzilycholine mustard ([3H]-PrBCM) to rat brain membranes. In kind it is cell membranes, Membrane.
The nature of data set [2]: Dissociation constant (pKa). It is filed as physicochemical. The procedure, abridged: (§1)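 pKa values measured in water at 25 °C by a previously published method.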
Data set [3] deals with Muscarinic acetylcholine receptor. The data set is described as follows: In vitro antagonistic activity against peripheral Muscarinic acetylcholine receptor in guinea pig ileum as inhibition of acetylcholine induced muscle contraction. In kind it is functional, tissue-based. The procedure, abridged: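 Guinea pigs were killed by a blow to the head and exsanguinated. A 30 mm ileum segment was held isotonically in Tyrode solution at 37 °C in an organ bath. IC50 was obtained by log probit analysis.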

Data set [4] in a line: pKa value is determined. It is filed as physicochemical. A digest of the protocol: as §1

The structures appear in SMILES notation.

Consider `C=CCOc1noc2c1CNCC2.Cl`, for which the IC50 – broadly, the concentration that gives 50% inhibition – in data set [1] amounted to 9.6 µM. Also, the pKa (as a rule, the pH at which an ionisable group is half protonated) in data set [2] worked out at 7.5.

For the compound `CCOc1noc2c1CN(C)CC2.Cl`, in data set [1], the IC50 worked out at 2.4 µM. This compound also came in with a pKa in data set [2] of 6.6.

For the compound `COc1noc2c1CN(C)CC2.Cl`, in data set [1], the half-maximal inhibitory concentration (IC50) is 27 µM. In addition, in data set [2], the pKa worked out at 6.6.

`C/C=C/COc1noc2c1CNCC2.Cl`: the IC50 in data set [1] was 14 µM; in data set [3], over 50 µM. The compound further displayed a pKa in data set [2] of 7.7.

With `CC(C)COc1noc2c1CNCC2.Cl`, the half-inhibitory concentration (IC50) was over 50 µM in data set [1] and 49 µM in data set [3]. In addition, in data set [2], the pKa is 7.7.

For `COc1noc2c1CNCC2.Cl`, the concentration for half-maximal inhibition (IC50) in data set [1] was 45 µM. In data set [4], this compound registered a pKa of 7.5.

Turning to `CCN1CCc2onc(OC)c2C1.Cl`, the IC50 in data set [1] was found to be 15 µM. The same compound showed a pKa in data set [2] of 7.

For the compound `Cl.c1ccc(COc2noc3c2CNCC3)cc1`, the 50% inhibitory concentration (IC50) in data set [1] is 32 µM; in data set [3] it was 48 µM. Besides, the pKa in data set [2] is 7.5.

For `CCOc1noc2c1CNCC2.Cl`, the IC50 in data set [1] stood at 6 µM. The pKa in data set [4] came out at 7.6.

As to `CC(C)Oc1noc2c1CNCC2.Cl`, the figures for the concentration for half-maximal inhibition (IC50) in data set [1] and in data set [3] were 3.5 µM and 11 µM, respectively. The same compound showed a pKa in data set [2] of 7.5.

Turning to `C#CCOc1noc2c1CNCC2.Cl`, the IC50 in data set [1] was 5.8 µM. The pKa in data set [2] was 7.6.

`C=C(Br)COc1noc2c1CNCC2.Cl`: the IC50 in data set [1] is 13 µM; in data set [3] it was 22 µM. In addition, the pKa in data set [2] worked out at 7.6.

In the case of `CCCOc1noc2c1CNCC2.Cl`, the IC50 in data set [1] turned out to be 10 µM; in data set [3], 35 µM. The compound further gave a pKa in data set [2] of 7.6.

Regarding `CCCCOc1noc2c1CNCC2.Cl`, the IC50 in data set [1] was 15 µM; in data set [3], over 50 µM. The pKa in data set [2] amounted to 7.6.

Turning to `CC#CCOc1noc2c1CNCC2.Cl`, the IC50 in data set [1] was found to be 5.2 µM. In data set [2], this compound displayed a pKa of 7.6.

In the case of `COc1noc2c1CN(Cc1ccccc1)CC2.Cl`, the IC50 in data set [1] and in data set [3] was over 50 µM each time. The compound further came in with a pKa in data set [2] of 6.1.

`COC(=O)C1=CCCN(C)C1` [ARECOLINE] yielded a pKa in data set [2] of 7.8.

Regarding `COC(=O)C1=CCCNC1` [NORARECOLINE], the concentration for half-maximal inhibition (IC50) in data set [1] stood at 30 µM. The same compound yielded a pKa in data set [2] of 8.7.
